In the library only some 3.5% were active in any assay of this set; here they are far more common.
RGS4 pot – RGS4 potentiators or activators, primary screen, cell-based, HEK293 M3R inducible RGS4, calcium flux; carbachol calcium flux Fluo4; hits give low values; AID 463111, 2010; 0.92% of 310,000 active; B-score at 10 µM;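 active = B-score of the integrated calcium signal more than 4 SD below the library mean, with starting fluorescence not abnormally high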;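 note: negative B-score means reduced calcium response which marks RGS4 activation or potentiation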
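Assay system: Inducible-RGS4 HEK293 cells carrying M3 receptor | Schedule: Compound preincubation 20 min at room temperature before agonist | Signal: Kinetic calcium fluorescence imaging with Fluo4-AM dye, 2 µM | Read-out basis: B score from integrated fluorescence ratio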
MrgX1 antag – antagonists of human MrgX1 receptor, primary screen, HEK293 cells, Fluo-4 calcium flux; BAM8-22 antagonism; hits give low values; 1.3% of 310,000 active; B-score at 10 µM;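 active = calcium-response B-score plate-corrected more than 3 library SD below zero, starting fluorescence within 5 deviations, no agonist response on first addition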;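 note: peak minus trough fluorescence over baseline after final BAM8-22 challenge near maximal dose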
Target sequence (Q96LB2 whole entry, looked up): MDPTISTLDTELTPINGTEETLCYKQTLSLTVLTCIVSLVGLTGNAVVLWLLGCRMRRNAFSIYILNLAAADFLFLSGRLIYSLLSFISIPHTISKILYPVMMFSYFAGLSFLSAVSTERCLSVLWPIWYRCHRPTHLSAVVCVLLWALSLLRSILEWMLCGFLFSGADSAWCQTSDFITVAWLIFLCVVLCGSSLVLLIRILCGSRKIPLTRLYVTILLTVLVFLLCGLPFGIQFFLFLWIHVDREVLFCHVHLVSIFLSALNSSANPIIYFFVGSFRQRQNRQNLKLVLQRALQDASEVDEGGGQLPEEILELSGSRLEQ
MrgX1 allo act – positive allosteric modulators of MrgX1, primary screen, HEK293 cells, Fluo-4 calcium flux; B-score at 10 µM; AID 588675, 2011; FDSS; hits give high values; Mas-related G-protein coupled receptor member X1 (Homo sapiens), Q96LB2; 0.63% of 310,000 active;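 active = plate-corrected calcium response at least 3 library SD above typical, normal starting fluorescence, not activating the receptor alone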;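 note: compound read alongside a low EC10 to EC30 dose of BAM8-22 agonist; peak minus trough fluorescence over baseline measured at the second addition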
RGS4 inh – RGS4 inhibitors, primary screen, cell-based, HEK293 M3R inducible RGS4, calcium flux; B-score at 10 µM; 0.45% of 310,000 active; AID 463165, 2010; Fluo-4 calcium flux; hits give high values; triggered by carbachol at its EC20;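 active = B-score, a plate-corrected calcium signal, over three deviations above library mean, with baseline fluorescence within five deviations of library mean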;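 note: RGS4 expression induced by doxycycline in cells with stable M3 receptor; B-score is computed from the integrated fluorescence ratio over baseline after carbachol; higher B-score means a larger calcium signal and so more RGS4 inhibition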
Target sequence (P49798 whole entry, looked up): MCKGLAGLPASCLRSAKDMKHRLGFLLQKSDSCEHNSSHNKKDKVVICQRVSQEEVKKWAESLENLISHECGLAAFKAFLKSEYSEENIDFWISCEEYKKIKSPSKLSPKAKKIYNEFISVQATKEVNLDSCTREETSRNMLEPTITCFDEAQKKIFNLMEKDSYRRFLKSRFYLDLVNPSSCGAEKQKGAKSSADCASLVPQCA
MrgX1 ag – agonists of human MrgX1 receptor, primary screen, HEK293 cells, Fluo-4 calcium flux; 0.44% of 310,000 active; Fluo-4 calcium fluorescence, agonist mode; hits give high values; AID 588627, 2011; B-score at 10 µM; Mas-related G-protein coupled receptor member X1 (Homo sapiens), Q96LB2;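 active = calcium response B-score plate-corrected fluorescence ratio at least 3 library SD, with starting fluorescence B-score inside 5 SD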
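Material – MrgX1-expressing HEK293 cells · Input – 15,000 cells seeded per well · Dosing – compound as first of three additions · Times – overnight seeding, then 1 h dark dye loading · Measured by – kinetic Fluo-4 NW fluorescence of intracellular calcium · Read-out – B-scored fluorescence response ratio · Benchmarks – positive and negative control wells on each plate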
RGS4 block valid – enhanced carbachol calcium response, M3R/RGS4 cells, RGS4 inhibitor project, cell-based, validation screen, HEK293 M3R/RGS4, calcium flux; shares compounds with RGS4 inh; carbachol calcium Fluo-4 fluorescence; carbachol added at its EC20; 0 = buffer wells, 100 = carbachol control; calcium response, % at 10 µM; 65% of 1,700 active; AID 492999, 2010;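 active = duplicate-averaged calcium response above the buffer-only control mean plus 5 SD of those controls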;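 note: integrated fluorescence ratio F max minus min over baseline F0; higher response in RGS4-induced cells means RGS4 inhibition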
RGS4 uninduced – carbachol calcium response in non-induced M3R cells, confirmation, counter-screen for RGS4 inhibitor project, cell-based, HEK293 M3R. AID 493000, 2010. shares compounds with RGS4 inh. activity (percent), % at 10 µM. carbachol calcium Fluo-4; submaximal (EC20) carbachol stimulus; buffer wells 0%, carbachol control wells 100%. 20% of 1,900 active; call rule not given here;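 note: RGS4 induction absent so cells express M3R without RGS4; higher means more calcium signal and flags a non-specific hit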
M3R basal Ca ctr – second counter-screen for RGS4 inhibitors: non-induced cells without carbachol. 22% of 1,900 active. AID 493001. shares compounds with RGS4 inh. calcium response (agonist-mode artifact), % at 10 µM. HEK293 M3R/RGS4 non-induced, Fluo-4 calcium, no carbachol; normalised: buffer wells 0%, carbachol wells 100%;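 active = duplicate-averaged calcium rise in uninduced cells above buffer wells' mean plus 5 SD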
* = called active by the depositor; i = inactive; · = no result given.

SMILES | RGS4 pot | MrgX1 antag | MrgX1 allo act | RGS4 inh | MrgX1 ag | RGS4 block valid | RGS4 uninduced | M3R basal Ca ctr
CCn1c(SCC(=O)N2CCCC2)nnc1-c1ccco1 | i | i | i | i | i | · | · | ·
O=c1c2ccccc2nc(N/N=C/c2c(O)ccc3ccccc23)n1O | i | i | i | 8.4* | i | 40%* | 44%* | i
CCCNC(=O)c1ccc(N2CCC3(CC2)CC(c2cccc(Br)c2)=NO3)c(NC(=O)c2cccc(C)c2)c1 | i | i | i | i | i | · | · | ·
CCOC(=O)[C@@H]1[C@H]2COc3cc(OC)ccc3[C@H]2N2C(=O)N(c3cccc(Cl)c3)C(=O)[C@@]12C | i | i | i | i | i | i | i | i
COc1ccc(NC(=O)C(=O)NCc2ccncc2)c(OC)c1 | i | i | i | i | i | i | i | i
CC(=O)Oc1ccc2ccccc2c1C(NC(=O)Cc1ccccc1)c1ccc(Cl)cc1 (stereo unspecified) | i | -5.9* | i | i | i | · | i | i
COc1ccc(Cl)cc1NC(=O)c1cc(-c2cc(C)ccc2O)n[nH]1 | i | i | i | i | i | i | i | i
C=CCn1c(SC(C)CC)nc(O)cc1=O (stereo unspecified) | i | i | i | 4.8* | i | i | i | i
Cc1cccc(Nc2nc(N)c([N+](=O)[O-])c(NCc3ccco3)n2)c1 | i | i | i | i | i | i | i | i
O=C(CNS(=O)(=O)c1ccc(Br)cc1)N1CCN(Cc2ccccc2)CC1 | i | i | i | i | i | · | · | ·
O=C(/C=C/c1ccccn1)c1cc(Cl)cc(Cl)c1O | i | i | i | 15* | i | 26%* | 64%* | i
CC(=O)Nc1cccc(NC(=O)CSc2ncc(C(=O)Nc3ccc(F)cc3)c(=O)n2C)c1 | i | i | i | i | i | i | i | i
O=C(NCC(c1ccco1)N1CCN(c2ccc(F)cc2)CC1)C1CCCCC1 (stereo unspecified) | i | i | i | i | i | · | · | ·
Cc1ccc(NC2CCCN(C(=O)c3ccc(C)c(N4CCNC4=O)c3)C2)cc1C (stereo unspecified) | i | i | i | i | i | · | · | ·
CCOC(=O)CC(NC(=O)c1cccc2c1C(=O)N(Cc1cccnc1)C2)c1ccc(OC(C)C)cc1 (stereo unspecified) | i | i | i | i | i | · | · | ·
O=C(c1cc(N2CCOCC2)c(F)cc1[N+](=O)[O-])N1CCOCC1 | i | i | i | i | i | · | · | ·
N#Cc1c(-c2ccccc2)c(-c2ccccc2)nn(CC(=O)NNC(=O)Nc2ccc(Cl)cc2)c1=O | i | i | i | i | i | · | i | i
CC(=O)c1cccc(NC(=O)CSc2ncc(C(=O)Nc3ccccc3)c(=O)n2C)c1 | i | i | i | i | i | · | 39%* | i
CCSc1n[nH]c2nc3c(c(=O)n12)C1(CCCC1)Cc1ccccc1-3 | i | i | i | i | i | · | i | i
Cc1cccc(NC(=S)NNC(=O)c2csc3c2CCCC3)c1 | i | i | i | 6.2* | i | 20%* | 54%* | i
CCN(CC1CCCN(CCc2cccc(OC)c2)C1)C(=O)c1ccoc1C (stereo unspecified) | i | i | i | i | i | · | · | ·
CCN(CC(=O)NCCN1CCOCC1)S(=O)(=O)c1ccc(F)cc1 | i | i | i | i | i | · | · | ·
COc1ccc(C(C[N+](=O)[O-])c2c(-c3ccccc3)cc3ccccn23)cc1 (stereo unspecified) | i | i | i | 15* | i | 12%* | i | i
Cc1cc(NC(=O)C(C)C)ncc1NC(=O)Cc1ccccc1 | i | i | i | i | i | · | · | ·
CC(CC(=O)Nc1cccc(F)c1)S(=O)(=O)c1ccc2c(c1)NC(=O)CO2 (stereo unspecified) | i | i | i | i | i | · | · | ·
SMILES | RGS4 pot | MrgX1 antag | MrgX1 allo act | RGS4 inh | MrgX1 ag | RGS4 block valid | RGS4 uninduced | M3R basal Ca ctr
CC(=O)Nc1cccc(C(=O)/C=C/c2ccc(Br)cc2)c1 | i | i | i | 7.2* | i | i | i | i
Cc1ccc2c(c1)N(C(=O)CCC(=O)NCCCN1CCC(Cc3ccccc3)CC1)CCO2 | i | i | i | i | i | · | · | ·
CC(=O)Oc1cc2c(cc1Cl)C1(CC(c3ccccc3Cl)O2)CC(C)(C)NC(=S)N1 (stereo unspecified) | i | i | i | 5* | i | 9.0%* | i | i
Cn1c2ccccc2c2c(C(=O)NCc3ccco3)cn(C3CCCCC3)c(=O)c21 | i | i | i | i | i | i | i | i
Cc1cccc(NS(=O)(=O)c2ccc(OCC(=O)N3CCCC3)cc2)c1 | i | i | i | i | i | · | · | ·
CCCS(=O)(=O)N1CCCC(C(=O)Oc2ccc(C)c(C)c2)C1 (stereo unspecified) | i | i | i | i | i | · | · | ·
COCc1nnc(NC(=O)CCc2ccc(OC)cc2)s1 | i | i | i | 5* | i | 30%* | i | i
Cc1ccc(-n2nc3c(=O)n(CC(=O)NCc4ccccc4)nc(C)c3c2C)cc1 | i | i | i | i | i | i | i | i
COc1ccc(S(=O)(=O)NCCC(=O)NCc2ccccc2)cc1 | i | i | i | i | i | i | i | i
O=C(C1=C(O)C(=O)N(Cc2ccco2)C1c1cccc([N+](=O)[O-])c1)c1ccco1 (stereo unspecified) | i | i | i | i | i | i | i | i
Cc1ccc(N(CC(=O)NCc2ccc3c(c2)OCO3)S(=O)(=O)c2c(C)noc2C)cc1 | i | i | i | i | i | · | · | ·
O=[n+]1cc(-c2cccc3ccccc23)n([O-])c2c1CCC2 | i | i | i | 4.9* | i | i | i | i
O=C(/C(=C/O)N=Nc1ccccc1)c1ccc(Cl)cc1 | i | i | i | 8.7* | i | 64%* | 78%* | i
Cc1ccc(-c2cc(C(=O)N/N=C/c3c[nH]c4ccccc34)[nH]n2)cc1 | i | · | · | i | · | i | i | i
COCc1nnc(NC(=O)CCc2ccccc2)s1 | i | i | i | i | i | · | i | i

Screens from PubChem BioAssay.
